Shown are actives, neighbours in structure and some others; about 3.5% of the full set was active somewhere.
Env fusion inh: HIV envelope-mediated fusion inhibition | HeLa-JRFL Env/CEM21 cell fusion, luciferase | inhibition, % at 12.3 µM | 1.1% of 360,000 active;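 active = mean replicate inhibition score of at least 50 and every replicate individually at or above 50; inconclusive = only one of the two criteria met; inactive = mean below 50 and not all replicates reaching 50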
PGC1a acetyl inh: modulators of PGC1a acetylation | 0.17% of 350,000 active | U2OS PGC1a acetylation, AlphaScreen anti-acetyl-lysine; with virally co-expressed GCN5 acetyltransferase | inhibition, % at 15.6 µM;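 active = every replicate shows inhibition of at least 40%; inconclusive = mean inhibition at least 40% but some replicate below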
DENV2 CPE rescue: DENV2-induced cell death inhibition; AID 651640; 1.7% of 350,000 active; CPE inhibition, % at 9.99 µM; DENV2-infected cells, cytopathic effect rescue, plate reader; in the data active = CPE inhibition above about 20%, passing the limit was not always enough; inconclusive = no clear call, values can overlap the other calls; tested in BHK-21 cells
PglD inh: PglD (C. jejuni) enzyme inhibition | purified PglD enzyme, DTNB colorimetric CoA detection | inhibition, % at 12.5 µM | 0.098% of 360,000 active; in the data active = inhibition above about 16%, passing the limit was not always enough; inconclusive = no clear call, values can overlap the other calls
FN deposition inh: fibronectin deposition inhibition. AH1F fibroblasts, Alexa488-fibronectin deposition fluorescence, overnight. 0.086% of 350,000 active. inhibition, % at 12.6 µM;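 active = mean inhibition across replicates of 30% or more, regardless of how many single replicates reach that level; inconclusive = mean under 30% yet at least half of replicates reach 30%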
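Material – AH1F fibroblast monolayer, labelled fibronectin deposition · Reagent – labelled fibronectin 24 nM · Timing – 1 h adhesion, overnight exposure · Measured by – fluorescence at 485 nm excitation, 525 nm emission · Read-out – inhibition of fibronectin deposition signal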
rRNA inh HTS: inhibitors of bacterial rRNA selective over humanized ribosomes; E. coli WT GFP vs humanized-ribosome RFP mutants, fluorescence, 24 h; hits give low values; DMSO median 0, no signal -100; AID 720706; 1.6% of 350,000 active; GFP signal change (wild-type ribosome), % (no concentration beside the values);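 active = significant combined selectivity score with lowered wild-type GFP, culture density cut under 30%, mutant RFP and density less affected; inactive = any of these conditions unmet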
Hits are given with their value; n = inactive; u = inconclusive; x = no result given; + = active, no number.

SMILES	Env fusion inh	PGC1a acetyl inh	DENV2 CPE rescue	PglD inh	FN deposition inh	rRNA inh HTS
CN1C(=O)c2cc(NC(=O)c3ccccc3)ccc2OC[C@H]2O[C@@H](CC(=O)NCC3CC3)CC[C@H]21	n	n	n	n	n	n
CCC[C@@H]1C[C@@]1(CCC)[C@@H](NP(=O)(c1ccccc1)c1ccccc1)c1ccc(C(=O)OC)cc1	96	x	n	x	n	n
O=C(NCC1CCCCC1)[C@@H]1[C@@H](CO)[C@@H]2Cn3c(ccc(-c4ccccc4)c3=O)[C@H]1N2	x	n	n	n	x	n
CN(C)C(=O)[C@H]1[C@H](CO)[C@H]2Cn3c(cccc3=O)[C@H]2N1CC1CCCC1	x	n	x	x	x	n
COc1ccc(Cl)cc1C(=O)OCC(=O)c1ccc[nH]1	n	n	n	n	n	-16.5
CCCNC(=O)N1CC2(C1)[C@H](c1ccccc1)[C@H](CO)N2C(=O)CC1CC1	x	n	23.0	x	n	n
CCCNC(=O)C[C@@H]1CC[C@H]2[C@@H](COc3ccc(NC(=O)c4cccs4)cc3C(=O)N2C)O1	x	n	u	n	n	n
O=S(=O)(Nc1nc2ccccc2nc1NCC1CCCO1)c1cc(Cl)ccc1Cl (stereo not drawn)	n	n	n	x	n	-27
CC1=C(C(=O)OCc2ccccc2)C(c2ccccc2Br)NC(=O)N1 (stereo not drawn)	n	n	n	n	n	-34
CC(C)CC#Cc1ccc([C@H]2[C@H](CO)N3CCCCN(C(=O)NC4CCCC4)C[C@@H]23)cc1	x	n	n	n	x	n
O=C(C[C@@H]1CC[C@H]2[C@@H](COC[C@@H](O)CN2C(=O)c2ccncc2)O1)NCc1ccc(-c2ccccc2)cc1	x	n	+	n	n	n
Cc1ccc(S(=O)(=O)Nc2ccc3c(c2)C(=O)N([C@@H](C)CO)C[C@@H](C)[C@@H](CN(C)S(=O)(=O)c2cn(C)cn2)OCCCC[C@H](C)O3)cc1	n	n	26	n	n	n
N#Cc1cnn(-c2ccc([N+](=O)[O-])cc2[N+](=O)[O-])c1N	n	n	n	n	n	-7.5
CCN(C[C@H]1[C@H](c2ccccc2)[C@H](CO)N1C(C)=O)C(=O)NC(C)C	x	n	27.2	n	x	n
CC1(Cc2ccc(Cl)c(Cl)c2)C(=O)Nc2ccc(S(=O)(=O)NC3CCCCC3)cc21 (stereo not drawn)	57	x	n	n	n	x
COC(=O)/C=C/c1ccc(-n2ccnc2)cc1	n	x	n	x	n	-30
COc1ccc(N(C(=O)CSCC(=O)Nc2cc(C)on2)C(C(=O)NC2CCCCC2)c2ccc(O)c(O)c2)cc1 (stereo not drawn)	56.6	x	n	x	n	-18.1
Cc1ccccc1S(=O)(=O)N1CC[C@@H]2[C@H]1c1cc(-c3ccccc3)ccc1N[C@@H]2CO	x	n	n	n	n	n
COC(=O)c1cn(C(=O)c2ccc(C)cc2)c2ccccc12	n	n	n	x	n	n
COc1ccc(CN2C(=O)NC3(CCOc4ccccc43)C2=O)cc1F (stereo not drawn)	n	x	n	x	n	x
C#CC[N+](C)(C)CCCCCCCCCC	n	n	n	n	n	x
Cc1c(C(=O)O)sc2nc(-c3cccs3)cc(C(F)(F)F)c12	n	x	n	n	n	n
CCCNC(=O)Nc1ccc2c(c1)C(=O)N(C)[C@@H]1CC[C@@H](CC(=O)NC3CCC3)O[C@@H]1CO2	n	n	n	n	n	n
CCCNC(=O)N1C[C@@H]2[C@H](c3ccccc31)[C@H](CO)N2C(=O)c1ccccc1	x	n	x	n	x	n
CN(C)C(=O)[C@H]1[C@H](CO)[C@H]2Cn3c(ccc(C4=CCCC4)c3=O)[C@H]2N1C(=O)c1ccccc1F	n	x	n	n	x	n
CON(C)C(=O)CCN(Cc1ccccc1)C(=O)OC(C)(C)C	n	n	n	n	n	n
C[C@@H]1CN([C@@H](C)CO)C(=O)c2cccc(NC(=O)NC3CCCCC3)c2O[C@@H]1CN(C)S(=O)(=O)c1ccc(Cl)cc1	x	n	n	n	n	n
CCOC(=O)c1[nH]c2ccc(OC)cc2c1NC(=O)c1ccc2c(c1)OCO2	n	n	x	n	n	x
CO[C@@H]1CN(C)C(=O)c2ccc(NC(=O)c3ccccc3)cc2OC[C@@H](C)N(C(=O)C2CC2)C[C@H]1C	x	n	26	x	n	n
O=C(C[C@@H]1CC[C@H]2[C@@H](COC[C@H](O)CN2Cc2ccccc2)O1)N[C@@H]1CCN(Cc2ccccc2)C1	x	n	38.6	n	n	n
